# According to ChEMBL document CHEMBL1150358, “Substituted benzyl-pyrimidines targeting thymidine monophosphate kinase of Mycobacterium tuberculosis: synthesis and in vitro anti-mycobacterial activity” (Bioorg Med Chem, 2008):
# Activity calls are given as the source filed them. The rule behind the calls is not given here.
# Experiments:
# [1] = tested on: Vero; experiment: Cytotoxicity against african green monkey Vero cells by MTT assay at 400 ug/ml after 72 hrs; assay type: cell-based; conditions: chlorocebus sabaeus
# Summary of the method: (§1)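 Vero cells in DMEM with 10% fetal calf serum plus penicillin/streptomycin; seeded 6 × 10^3 cells/mL, exposed to compounds (range 5–400 µg/mL) 72 h at 37 °C, 5% CO2; MTT 7.5 mg/mL added 4 h, formazan dissolved in 10% SDS/0.01 M HCl, OD 550/570 nm; duplicate, untreated cells as control.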
# [2] = target: T1, Thymidylate kinase (Mycobacterium tuberculosis, UniProt P9WKE1); experiment: Inhibition of Mycobacterium tuberculosis recombinant TMPK
# T1 sequence (P9WKE1 whole entry): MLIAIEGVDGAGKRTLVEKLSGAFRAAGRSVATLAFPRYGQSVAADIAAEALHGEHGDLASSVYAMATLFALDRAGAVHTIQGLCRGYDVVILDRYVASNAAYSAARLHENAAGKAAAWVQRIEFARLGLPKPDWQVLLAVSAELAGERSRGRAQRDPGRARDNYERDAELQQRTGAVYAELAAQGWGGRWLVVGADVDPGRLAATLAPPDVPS
# [3] = target: T2, Thymidylate kinase (Mycobacterium tuberculosis) (UniProt P9WKE1); experiment: Inhibition of Mycobacterium tuberculosis recombinant TMPK upto 0.2 mM
# T2 sequence (whole entry): T1 sequence (P9WKE1 whole entry)
# [4] = target: T2, Thymidylate kinase (Mycobacterium tuberculosis); experiment: Inhibition of Mycobacterium tuberculosis recombinant TMPK upto 2 mM
# [5] = target: T3, Thymidylate kinase (Homo sapiens) (UniProt P23919); experiment: Inhibition of human TMPK upto 2 mM
# T3 sequence (whole entry): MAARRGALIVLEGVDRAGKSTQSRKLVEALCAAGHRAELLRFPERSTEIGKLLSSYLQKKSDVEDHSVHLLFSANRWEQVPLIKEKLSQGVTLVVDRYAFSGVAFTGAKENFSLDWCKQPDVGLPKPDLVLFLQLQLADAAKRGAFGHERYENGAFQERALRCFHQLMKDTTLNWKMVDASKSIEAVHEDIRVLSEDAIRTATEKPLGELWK
# [6] = target: T4, Thymidylate kinase (Homo sapiens, UniProt P23919); experiment: Inhibition of human TMPK
# T4 sequence (P23919 whole entry): T3 sequence (whole entry)
# [7] = Selectivity index, ratio of Ki for human TMPK to Ki for Mycobacterium tuberculosis recombinant TMPK
# Summary of the method: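 Selectivity index computed as Ki human TMPK divided by Ki M. tuberculosis TMPK, each Ki from recombinant enzyme assays with ATP and dTMP, mean of three assays.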
# [8] = tested on: Vero; experiment: Cytotoxicity against african green monkey Vero cells by MTT assay at 100 ug/ml after 72 hrs; assay type: cell-based; conditions: chlorocebus sabaeus; summary of the method: as §1
Structure (SMILES),Activity [1],Ki [2] [µM],further results
COC(=O)CCCc1ccc(Cn2cc(Cl)c(=O)[nH]c2=O)cc1,Non-toxic,59,
O=C(O)CCCc1ccc(Cn2ccc(=O)[nH]c2=O)cc1,Non-toxic,202,
CCCCCCc1ccc(Cn2cc(Cl)c(=O)[nH]c2=O)cc1,Non-toxic,,Activity [3]: inactive
O=C(O)CCCCCc1ccc(Cn2cc(Cl)c(=O)[nH]c2=O)cc1,Non-toxic,23,
CCCCc1ccc(Cn2cc(Br)c(=O)[nH]c2=O)cc1,Non-toxic,,Activity [3]: inactive
Cc1cn(Cc2ccc(CCCC(N)=O)cc2)c(=O)[nH]c1=O,Non-toxic,112,
Cc1cn([C@H]2C[C@H](O)[C@@H](CO)O2)c(=O)[nH]c1=O [DOXRIBTIMINE],Non-toxic,,
NC(=O)CCCc1ccc(Cn2ccc(=O)[nH]c2=O)cc1,Non-toxic,,Activity [4]: inactive
Cc1cn(Cc2ccc(CCCCC(N)=O)cc2)c(=O)[nH]c1=O,Non-toxic,55,
Cc1cn(Cc2ccc(CCCCCC(=O)O)cc2)c(=O)[nH]c1=O,Non-toxic,47,
O=c1[nH]c(=O)n([C@H]2C[C@H](O)[C@@H](CO)O2)cc1Cl [CHLORODEOXYURIDINE],,10,
Cc1cn(Cc2ccc(CCCCC(=O)O)cc2)c(=O)[nH]c1=O,Non-toxic,58,
Cc1cn(Cc2ccc(/C=C/CC(=O)O)cc2)c(=O)[nH]c1=O,Non-toxic,39,
Cc1cn(Cc2ccc(CCC(N)=O)cc2)c(=O)[nH]c1=O,Non-toxic,89,
Cc1cn(Cc2ccc(CCCCCC(N)=O)cc2)c(=O)[nH]c1=O,Non-toxic,26.5,
O=C(O)CCCCc1ccc(Cn2cc(Br)c(=O)[nH]c2=O)cc1,Non-toxic,38,
Cc1cn(Cc2ccc(/C=C/C(N)=O)cc2)c(=O)[nH]c1=O,Non-toxic,195,
Cc1cn([C@@H]2O[C@H](CO)[C@@H](O)[C@H]2O)c(=O)n(Cc2ccccc2)c1=O,,75,
NC(=O)CCCc1ccc(Cn2cc(Br)c(=O)[nH]c2=O)cc1,Non-toxic,39,Activity [5]: inactive

Structure (SMILES),Activity [1],Ki [2] [µM],further results
CCCCCCc1ccc(Cn2cc(Br)c(=O)[nH]c2=O)cc1,Non-toxic,,Activity [3]: inactive
Cc1cn(Cc2ccc(CCCCO)cc2)c(=O)[nH]c1=O,Non-toxic,51,
COC(=O)CCCc1ccc(Cn2cc(Br)c(=O)[nH]c2=O)cc1,Non-toxic,52,
CCCCc1ccc(Cn2cc(Cl)c(=O)[nH]c2=O)cc1,Non-toxic,,Activity [3]: inactive
Cc1cn(Cc2ccc(Br)cc2)c(=O)[nH]c1=O,Non-toxic,,
Cc1cn(Cc2ccc(C#CCCO)cc2)c(=O)[nH]c1=O,Non-toxic,70,
O=C(O)CCCCc1ccc(Cn2cc(Cl)c(=O)[nH]c2=O)cc1,Non-toxic,16,Ki [6]: 122 µM; Ratio Ki [7]: 7.6
O=C(O)CCCCCc1ccc(Cn2cc(Br)c(=O)[nH]c2=O)cc1,Non-toxic,34,Ki [6]: 92 µM; Ratio Ki [7]: 3
Cc1cn(Cc2ccc(/C=C/C(=O)O)cc2)c(=O)[nH]c1=O,Non-toxic,,Activity [4]: inactive
Cc1cn(Cc2ccc(CCCC(=O)O)cc2)c(=O)[nH]c1=O,,13,Ki [6]: 252 µM; Ratio Ki [7]: 19
NC(=O)CCCCc1ccc(Cn2cc(Br)c(=O)[nH]c2=O)cc1,Non-toxic,35,
NC(=O)CCCCCc1ccc(Cn2cc(Br)c(=O)[nH]c2=O)cc1,Non-toxic,19.5,
Cc1cn(Cc2ccc(C#CCCCC(=O)O)cc2)c(=O)[nH]c1=O,Non-toxic,96,
O=C(O)CCCc1ccc(Cn2cc(Cl)c(=O)[nH]c2=O)cc1,Non-toxic,,Ki [6]: 790 µM; Ratio Ki [7]: 120
Cc1cn(Cc2ccc(CCC(=O)O)cc2)c(=O)[nH]c1=O,Non-toxic,55,
O=C(O)CCCc1ccc(Cn2cc(Br)c(=O)[nH]c2=O)cc1,,10,Activity [8]: 14%; Ki [6]: 293 µM; Ratio Ki [7]: 29
O=c1[nH]c(=O)n([C@H]2C[C@H](O)[C@@H](CO)O2)cc1Br [BROXURIDINE],Non-toxic,5,Ki [6]: 214 µM; Ratio Ki [7]: 43
NC(=O)CCCc1ccc(Cn2cc(Cl)c(=O)[nH]c2=O)cc1,,39,Activity [8]: 10%; Activity [5]: inactive
NC(=O)CCCCCc1ccc(Cn2cc(Cl)c(=O)[nH]c2=O)cc1,Non-toxic,26,
